This note sets out measurements from ChEMBL document CHEMBL1140264, “Sulfur-substituted alpha-alkyl phenethylamines as selective and reversible MAO-A inhibitors: biological activities, CoMFA analysis, and active site modeling” (J Med Chem, 2005).

Where only a bound is given, the exact number is not on record here.

The target of series [1] is T1, Amine oxidase [flavin-containing] A (Rattus norvegicus, UniProt P21396).
T1 sequence (P21396 whole entry): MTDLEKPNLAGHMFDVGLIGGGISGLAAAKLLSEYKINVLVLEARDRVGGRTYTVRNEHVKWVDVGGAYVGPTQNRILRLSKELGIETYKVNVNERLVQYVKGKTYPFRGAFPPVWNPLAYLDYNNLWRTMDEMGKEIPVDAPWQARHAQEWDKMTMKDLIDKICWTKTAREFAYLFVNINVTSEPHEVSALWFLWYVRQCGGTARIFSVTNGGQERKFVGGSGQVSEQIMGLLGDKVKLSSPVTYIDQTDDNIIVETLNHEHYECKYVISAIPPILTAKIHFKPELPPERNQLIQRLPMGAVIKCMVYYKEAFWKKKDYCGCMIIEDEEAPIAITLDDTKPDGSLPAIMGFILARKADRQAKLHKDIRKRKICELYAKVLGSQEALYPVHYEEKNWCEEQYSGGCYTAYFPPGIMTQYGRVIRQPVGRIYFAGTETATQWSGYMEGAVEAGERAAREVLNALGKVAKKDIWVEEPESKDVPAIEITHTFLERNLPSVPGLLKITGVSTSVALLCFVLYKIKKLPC
The series can be described thus: Inhibitory concentration against monoamine oxidase A in rat brain mitochondrial suspension. It counts as tissue-based. The essentials:
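Crude brain mitochondrial suspension from male Sprague-Dawley rats (180-220 g). MAO-A substrate 5-HT 100 µM; substrate and deaminated metabolite measured by HPLC with electrochemical detection. Inhibition relative to enzyme treated identically without inhibitor. IC50 from % inhibition vs -log[I] curves, 5-8 concentrations each in triplicate; mean ± SD of at least two independent experiments.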

For series [2], the target named is T1, Amine oxidase [flavin-containing] A. The series can be described thus: Percent inhibition of rat brain monoamine oxidase A in mitochondrial suspension after 10 minutes pre-incubation and washing at 10e-7 M. The essentials: (§1)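 Crude rat brain mitochondrial suspension preincubated 10 min with inhibitor, then washed three times by centrifugation and resuspension. MAO-A activity measured before and after washing by HPLC-ED with 5-HT (100 µM) as selective substrate, against control preparations. Mean ± SD of triplicate determinations.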

The target is the same in series [3]. The series can be described thus: Percent inhibition of rat brain monoamine oxidase A in mitochondrial suspension after 10 minutes pre-incubation before washing at 10e-7 M. The method, boiled down: as §1
For series [4] the target is unchanged. Briefly: Percent inhibition of rat brain monoamine oxidase A in mitochondrial suspension without pre-incubation at 10e-7 M.
The target is the same in series [5]. The series can be described thus: Percent inhibition of rat brain monoamine oxidase A in mitochondrial suspension with 30 minutes pre-incubation at 10e-7 M. The following applies: 0.5 h.

For `COc1cc(SC(C)C)c(OC)cc1CC(C)N` (configuration not stated), the half-maximal inhibitory concentration (IC50) in series [1] is 27.3 µM.
On the same count and under the same terms, next, `CCOc1ccc(CC(C)N)cc1` (configuration not stated): 0.2 µM; `CCCSc1cc(OC)c(CC(C)NC)cc1OC` (configuration not stated): 0.3 µM.
On the same count and under the same terms, next, `COc1cc(SC)cc(OC)c1CC(C)N` (configuration not stated): 0.3 µM; `CCC(Cc1cc(OC)c(SC)cc1OC)NC` (configuration not stated): 15.5 µM.
`COc1cc(Cl)c(CC(C)N)c(OC)c1` (configuration not stated) gave a concentration for half-maximal inhibition (IC50) in series [1] of 0.07 µM. For the same compound, the values for the Inhibition in series [2] and in series [3] were 0% and 58%, respectively.
`CCSc1cc(OC)c(CC(C)NC)cc1OC` (configuration not stated) gave a half-inhibitory concentration (IC50) in series [1] of 1.4 µM.
Same read-out and setting: the same measure for `CCCSc1cc(OC)c(CC(N)CC)cc1OC` (configuration not stated): 7.6 µM.
`CCSc1cc(OC)c(CC(C)N)c(OC)c1` (configuration not stated) showed an IC50 in series [1] of 0.08 µM. The Inhibition in series [2] is given as 0%; in series [3] it was 40%; in series [4], 23.7%; in series [5], 33%.
In series [1], `CNC(C)Cc1cc(OC)c(SC)cc1OC` (configuration not stated) returned a half-inhibitory concentration (IC50) of 1.8 µM.
On the same count and under the same terms, the same measure for `CC(C)CSc1ccc(CC(C)N)cc1` (configuration not stated): 0.4 µM.
In series [1], `CCCCSc1cc(OC)c(CC(C)N)cc1OC` (configuration not stated) registered an IC50 of 2.9 µM.
On the same count and under the same terms, the same measure for `CCC(N)Cc1cc(OC)c(SC)cc1OC` (configuration not stated): 30.9 µM; for `CCSc1cc(OC)c(CC(CC)NC)cc1OC` (configuration not stated): 4.5 µM.
On the same count and under the same terms, next, `CCCCCSc1cc(OC)c(CC(C)N)cc1OC` (configuration not stated): 14.3 µM; `CCCSc1cc(OC)c(CC(CC)NC)cc1OC` (configuration not stated): 1.4 µM; `COc1cc(SCCc2ccccc2)c(OC)cc1CC(C)N` (configuration not stated): over 100 µM.
`CCSc1ccc(CC(C)N)cc1` (configuration not stated): in series [1], the half-inhibitory concentration (IC50) was determined as 0.1 µM.
On the same count and under the same terms, the same measure for `COc1ccc(CC(C)N)cc1OC` (configuration not stated): 20 µM.
In the case of `COc1ccc(CC(C)N)c(OC)c1` (configuration not stated), in series [1], the IC50 came out at 0.6 µM.
On to `COc1cc(Br)c(CC(C)N)cc1OC` (configuration not stated), for which the half-inhibitory concentration (IC50) in series [1] turned out to be 9.3 µM.
Same read-out and setting: the same measure for `COc1cc(OC)c(CC(C)N)cc1Br` (configuration not stated): 13 µM.
Regarding `CCSc1cc(OC)c(CC(C)N)cc1OC` (configuration not stated), the IC50 in series [1] was 3.8 µM.
Still for that read-out and setting: next, `COc1cc(OC)c(CC(C)N)c(OC)c1` (configuration not stated): 0.4 µM.
In turn, `CCCSc1cc(OC)c(CC(C)N)cc1OC` (configuration not stated) yielded an IC50 in series [1] of 2.4 µM. In addition, the Inhibition in series [2] came to 0%; in series [3], 20%; in series [4] it was 15.7%; in series [5], 20%.
`CC(N)Cc1ccc(Cl)cc1` (configuration not stated): half-maximal inhibition in series [1] (IC50) required 4 µM.
Still for that read-out and setting: next, `CCSc1cc(OC)c(CC(N)CC)cc1OC` (configuration not stated): 11.8 µM; `COc1cc(SC)c(OC)cc1CC(C)N` (configuration not stated): 5.2 µM; `COc1cc(CC(C)N)c(OC)cc1I` (configuration not stated): 44 µM.
Still for that read-out and setting: the same measure for `COc1cc(C(F)(F)F)c(OC)cc1CC(C)N` (configuration not stated): over 100 µM; for `COc1cc(CC(C)N)c(OC)cc1N` (configuration not stated): over 100 µM.
On the same count and under the same terms, the same measure for `COc1cc([N+](=O)[O-])c(OC)cc1CC(C)N` (configuration not stated): over 100 µM; for `COc1ccc(OC)c(CC(C)N)c1` (configuration not stated): over 100 µM; for `CSc1ccc(CC(C)N)cc1` (configuration not stated) [4-METHYLTHIOAMPHETAMINE]: 0.2 µM.
In series [1], `COc1cc(CC(C)N)c(OC)cc1Br` (configuration not stated) [BROLAMFETAMINE] registered an IC50 of 100 µM.
In series [1], `COc1cc(CC(C)N)c(OC)cc1C` (configuration not stated) [DOM] came in with an IC50 of 24 µM.
`COc1ccc(CC(C)N)cc1` (configuration not stated) [PARA-METHOXYAMPHETAMINE] had an IC50 in series [1] of 0.3 µM.

What is called IC50 is the concentration that inhibits the measured activity by half. Low readings indicate greater potency, high ones weaker potency. The Inhibition is how much of the control response was suppressed. Read a low Inhibition as a response near the control.
